# pIC50: −log10 of the molar value.
# What was measured:
# Plasmodium falciparum [1] = test: Antimalarial activity against chloroquine-sensitive Plasmodium falciparum 3D7 infected in erythrocytes measured after 3 days by HRP2-ELISA analysis; type: functional, organism-based; details: 3D7, Erythrocyte, 72 h
# Plasmodium falciparum [2] = test: Antimalarial activity against chloroquine, sulfadoxine, and pyrimethamine-resistant Plasmodium falciparum Dd2 infected in erythrocytes measured after 3 days by HRP2-ELISA analysis; type: functional, organism-based; details: Dd2, Erythrocyte, 72 h
# Plasmodium falciparum [3] = test: Antimalarial activity against Plasmodium falciparum K1 infected in human erythrocytes assessed as inhibition of parasite growth measured after 48 hrs incubation by [3H]hypoxanthine incorporation assay; type: functional, organism-based; details: K1, Erythrocyte
# Plasmodium falciparum [4] = test: Antimalarial activity against Plasmodium falciparum NF54 infected in human erythrocytes assessed as inhibition of parasite growth measured after 48 hrs incubation by [3H]hypoxanthine incorporation assay; type: functional, organism-based; details: NF54, Erythrocyte
# Plasmodium knowlesi = test: Antiplasmodial activity against Plasmodium Knowlesi inhibition of parasite growth measured after 48 hrs incubation by Sybr-green assay; type: functional, organism-based
# [5] = Cytotoxicity against human HEK293 cells assessed as cell viability measured after 24 hrs by neutral red assay; type: toxicity, cell-based
# Plasmodium falciparum [6] = test: Induction of resistance development in Plasmodium falciparum Dd2 Pol delta at 2 x 10^7 initial inoculum per flask by single-step selection assay; type: functional, organism-based
# Plasmodium falciparum [7] = test: Induction of resistance development in Plasmodium falciparum Dd2 Pol delta at 2 x 10^9 initial inoculum per flask at 9 nM measured 60 days of recovery time by single-step selection assay; type: functional, organism-based; details: time 60.0 day
# Plasmodium falciparum [8] = test: Ex vivo antimalarial activity against Plasmodium falciparum clinical isolates; type: functional, organism-based
# Plasmodium falciparum [9] = test: Antimalarial activity against […] wild type Plasmodium falciparum NF54 assessed as inhibition of parasite growth incubated for 48 hrs by [3H]hypoxanthine incorporation assay; type: functional, organism-based
# Plasmodium falciparum [10] = test: Antimalarial activity against multidrug-resistant Plasmodium falciparum Dd2 harboring pfcrt, pfmdr1, pfdhfr, pfdhps mutated loci assessed as inhibition of parasite growth incubated for 48 hrs by [3H]hypoxanthine incorporation assay; type: functional, organism-based
# Plasmodium falciparum [11] = test: Antimalarial activity against multidrug-resistant Plasmodium falciparum TM90C2b harboring pfcrt, pfmdr1, pfdhfr, pfdhps and pfcytb-Q0 mutated loci assessed as inhibition of parasite growth incubated for 48 hrs by [3H]hypoxanthine incorporation assay; type: functional, organism-based
# [12] = Plasma stability at 37 °C measured as remaining drug at 2 hrs sampled in triplicate (concentration 25 ng/mL 2 (TKK130)); type: ADME, cell-free; details: human, at 25 ng/mL, read-out: Stability
# Method in brief: (§1)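 Fresh EDTA human plasma warmed to 37 °C, spiked to 25 ng/mL (0.5% methanol final), split into three fractions, shaken at 37 °C. Samples at 0, 2, 4, 6, 24, 48 h precipitated with ice-cold acetonitrile containing internal standard; LC–MS/MS. Recovery = analyte/IS area ratio relative to 0 h; triplicate.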
# [13] = Plasma stability at 37 °C measured as remaining drug at 4 hrs sampled in triplicate (concentration 25 ng/mL 2 (TKK130)); type: ADME, cell-free; details: human, at 25 ng/mL, read-out: Stability; method in brief: as §1
# [14] = Plasma stability at 37 °C measured as remaining drug at 6 hrs sampled in triplicate (concentration 25 ng/mL 2 (TKK130)); type: ADME, cell-free; details: human, at 25 ng/mL, read-out: Stability; method in brief: as §1
# [15] = Plasma stability at 37 °C measured as remaining drug at 48 hrs sampled in triplicate (concentration 25 ng/mL 2 (TKK130)); type: ADME, cell-free; details: human, at 25 ng/mL, read-out: Stability; method in brief: as §1
# [16] = Unbound drug concentration in plasma (unknown origin) at 25 ng/ml measured after 24 hrs by dilution method; type: ADME, cell-free
# Method in brief: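 Equilibrium dialysis with donor plasma diluted 1:10 or 1:20 in 0.9% saline, spiked at 25 ng/mL, against 0.9% saline acceptor for 24 h at 37 °C. Concentrations by LC–MS/MS against diluted-plasma calibration curves; unbound fraction (acceptor/donor) back-calculated to undiluted plasma; triplicate; itraconazole reference.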
# Plasmodium falciparum [17] = test: Antimalarial activity against wild type Plasmodium falciparum Dd2 infected in human erythrocytes assessed as inhibition of parasite growth measured after 72 hrs incubation by [3H]hypoxanthine incorporation assay; type: functional, organism-based; details: Dd2, Erythrocyte
# Method in brief: (§2)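 Dd2 parent line, and mutants made from it by gene editing or drug selection. Growth inhibition measured by the 72 h [3H]hypoxanthine incorporation assay at Swiss TPH. Values are means of 2 independent biological replicates.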
# Plasmodium falciparum [18] = test: Antimalarial activity against Plasmodium falciparum Dd2 DDD107498 harboring PfeEF2 mutant infected in human erythrocytes assessed as inhibition of parasite growth measured after 72 hrs incubation by [3H]hypoxanthine incorporation assay; type: functional, organism-based; details: Dd2 DDD107498, Erythrocyte; method in brief: as §2
# Plasmodium falciparum [19] = test: Antimalarial activity against Plasmodium falciparum Dd2 GNF156 harboring Pfcarl-mutant infected in human erythrocytes assessed as inhibition of parasite growth measured after 72 hrs incubation by [3H]hypoxanthine incorporation assay; type: functional, organism-based; details: Dd2 GNF156, Erythrocyte; method in brief: as §2
# Plasmodium falciparum [20] = test: Antimalarial activity against Plasmodium falciparum Dd2 MMV183 harboring PfACoAS-mutant infected in human erythrocytes assessed as inhibition of parasite growth measured after 72 hrs incubation by [3H]hypoxanthine incorporation assay; type: functional, organism-based; details: Dd2 MMV183, Erythrocyte; method in brief: as §2
# Plasmodium berghei [21] = test: In vivo antiplasmodial activity against Plasmodium berghei infected mouse model assessed as parasitemia suppression in blood at 50 mg/kg, po treated 4 times measured at 96 hrs post infection by fluorescence-activated cell sorting (FACS) analysis; type: functional
# Plasmodium berghei [22] = test: In vivo antiplasmodial activity against Plasmodium berghei infected mouse model assessed as parasitemia suppression in blood at 10 mg/kg, po treated 4 times measured at 96 hrs post infection by fluorescence-activated cell sorting (FACS) analysis; type: functional
# Plasmodium berghei [23] = test: In vivo antiplasmodial activity against Plasmodium berghei infected mouse model assessed as mean survival time at 10 mg/kg, po treated 4 times measured at 96 hrs post infection by fluorescence-activated cell sorting (FACS) analysis (reference value: 4 days); type: functional
# Plasmodium berghei [24] = test: In vivo antiplasmodial activity against Plasmodium berghei infected mouse model assessed as mean survival time at 3 mg/kg, po treated 4 times measured at 96 hrs post infection by fluorescence-activated cell sorting (FACS) analysis (reference value: 4 days); type: functional
# Plasmodium berghei [25] = test: In vivo antiplasmodial activity against Plasmodium berghei infected mouse model assessed as curation rate at 50 mg/kg, po treated 4 times measured at 96 hrs post infection by fluorescence-activated cell sorting (FACS) analysis; type: functional
# Plasmodium berghei [26] = test: In vivo antiplasmodial activity against Plasmodium berghei infected mouse model assessed as curation rate at 3 mg/kg, po treated 4 times measured at 96 hrs post infection by fluorescence-activated cell sorting (FACS) analysis; type: functional
# [27] = Cmax in mouse infected with Plasmodium berghei at 10 mg/kg, po; type: ADME, organism-based; details: in vivo
# Method in brief: (§3)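 Single oral dose to P. berghei-infected mice, 2 mice per dose group. Blood sampled at 1, 4 and 24 h post-dose as dried blood spots, plus a blank "0 h" reading. Spots diluted 1:5 (3, 10 mg/kg) or 1:10 (30 mg/kg), then quantified by LC–MS/MS against a whole-blood calibration of 1.56–800 ng/mL with QCs at three levels.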
# [28] = Cmax in mouse infected with Plasmodium berghei at 30 mg/kg, po; type: ADME, organism-based; details: in vivo; method in brief: as §3
# [29] = Tmax in mouse infected with Plasmodium berghei at 10 mg/kg, po; type: ADME, organism-based; details: in vivo
# Method in brief: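 Infected mice (n = 2 per dose) given a single oral dose of 3, 10 or 30 mg/kg; blood sampled as dried blood spots at 1, 4 and 24 h post-dose, diluted before LC–MS analysis against whole-blood dried-spot calibration (1.56–800 ng/mL) with QCs; tmax from concentration–time profiles.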
compound,measurement,setting,value
Cl.N=C(CC(O)c1cc2c(F)cc(F)cc2c2cc(C(F)(F)F)ccc12)Nc1ccc(F)cc1 (stereo not given),pIC50,Plasmodium falciparum [1],8.70
same,pIC50,Plasmodium falciparum [2],8.52
same,pIC50,Plasmodium falciparum [3],8.52
same,pIC50,Plasmodium falciparum [4],7.96
same,pIC50,Plasmodium knowlesi,9.00
same,IC50 at 24 h,[5],47800 nM
same,Activity,Plasmodium falciparum [6],Active; No Resistant Parasites Generated
same,Activity,Plasmodium falciparum [7],Active; No Subsequent Parasite Growth Observed
same,pIC50,Plasmodium falciparum [8],8.12
same,pIC50,Plasmodium falciparum [9],7.96
same,pIC50,Plasmodium falciparum [10],6.76
same,pIC50,Plasmodium falciparum [11],6.90
same,"remaining at 2 h, 25 ng/mL",[12],90.2%
same,"remaining at 4 h, 25 ng/mL",[13],89.1%
same,"remaining at 6 h, 25 ng/mL",[14],91.9%
same,"remaining at 48 h, 25 ng/mL",[15],59.4%
same,Cp(f),[16],0.4%
same,pIC50,Plasmodium falciparum [17],7.82
same,pIC50,Plasmodium falciparum [18],7.80
same,pIC50,Plasmodium falciparum [19],8.15
same,pIC50,Plasmodium falciparum [20],7.89
same,Activity,Plasmodium berghei [21],99.8%
same,Activity,Plasmodium berghei [22],99.9%
same,MSD,Plasmodium berghei [23],28 days
same,MSD,Plasmodium berghei [24],20 days
same,Activity,Plasmodium berghei [25],100%
same,Activity,Plasmodium berghei [26],0%
same,Cmax,[27],599 ng/mL
same,Cmax,[28],2030 ng/mL
same,Tmax,[29],4 h

# — ChEMBL document CHEMBL6087468, “TKK130 is a 3-Hydroxy-Propanamidine (HPA) with Potent Antimalarial In Vivo Activity and a High Barrier to Resistance” (J Med Chem, 2025)
